Test results: PubChem BioAssay AID743061 (The Scripps Research Institute Molecular Screening Center, 2013)
“And” between values parts separate entries of the source, which are not always exact repeats. Equal entries are not always repeated.

Each compound was assayed against Methionine--tRNA ligase, mitochondrial (Homo sapiens) (UniProt Q96GW9) (assay: human mtMetRS tRNA charging inhibition – biochemical, radioactivity, round 1, selectivity assay for T. brucei MetRS inhibitor project, late-stage follow-up (AID 743061;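 note: 0% = DMSO with full reaction and 100% = DMSO wells lacking tRNA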)). Details: recombinant human mtMetRS, [3H]Met tRNA charging, at 10 µM, stronger effect = higher value.
Procedure, shortened: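 Material: Recombinant human mitochondrial methionyl-tRNA synthetase (MetRS) | Medium: pH 8.0 buffer, 2.5 mM ATP | Reagent: [3H]Met 240 nM plus bulk E. coli tRNA | Compound: 10 and 1 µM | Schedule: 15 min compound–enzyme preincubation, then 1 h reaction at room temperature | Measured by: Scintillation counts of TCA-precipitated charged tRNA on filters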
O=C(CCC(=O)Nc1cccc([N+](=O)[O-])c1)NN=Cc1cccs1 was tested, and the inhibition was -14.1%. For O=C1CC(NCCc2ccccc2)C(=O)N1c1ccc(Br)cc1 (stereo not given), the inhibition was 6.62%. For COc1ccccc1NS(=O)(=O)c1cccc(NC(=O)Nc2ccccc2)c1, the inhibition was 19.1%. In the case of O=C(Cn1cc(C(=O)c2ccccc2)c2ccccc21)Nc1cccc(C(F)(F)F)c1, the inhibition is reported as 9.64%. CC(=O)c1c[nH]c(C(=O)NCc2cccc(C(F)(F)F)c2)c1 gave an inhibition of 43.8%. With Oc1c(Cl)cc(Cl)cc1CNc1nc2ccccc2[nH]1 the inhibition was 31.4%. With O=C(NCCc1nc2ccccc2[nH]1)c1ccc(Cl)c(Cl)c1 the inhibition was 27.7%. Work on O=C(NCCc1nc2ccccc2[nH]1)c1ccc(Cl)cc1Cl yielded an inhibition of 48.7%. O=C(NCc1nc2ccccc2[nH]1)C1=C[C@@H](c2ccc3c(c2)OCO3)C[C@@H](OCCCCO)O1 was tested, and the inhibition was -0.58%. Compound O=C(NCc1nc2ccccc2[nH]1)C1=C[C@@H](c2ccc(Br)cc2)C[C@@H](OCCCCO)O1 has an inhibition of 29%. Work on CC(C)(C)[C@@H]1C=C(C(=O)NCc2nc3ccccc3[nH]2)O[C@H](OCc2ccc(CO)cc2)C1 yielded an inhibition of -5.44%. With Clc1ccc(-c2nnc(SCc3nc4ccccc4[nH]3)o2)c(Cl)c1 the inhibition was 41.9%. O=C(CSC1CC(=O)N(c2cccc(Cl)c2)C1=O)Nc1ccc(Br)cc1 (stereo not given) gave an inhibition of 1.19%. In the case of CCN(CC)C(=O)C(=O)c1cn(CC(=O)Nc2cccc(OC)c2)c2ccccc12, the inhibition is reported as 17.3%. CCCCn1c(CCNC(=O)c2ccc(F)cc2)nc2ccccc21 was tested, and the inhibition was 5.87%. For O=C(Nc1ccc(F)c(Cl)c1)C1CC(=O)n2c(nc3ccccc32)N1 (stereo not given), the inhibition was 4.32% and 12.5%. CCc1ccc2c(c1)c1nnc(SCC(=O)Nc3ccc4c(c3)OCO4)nc1n2C was tested, and the inhibition was 5.87%. Compound Brc1cnc2nc(SCc3nc4ccccc4[nH]3)[nH]c2c1 has an inhibition of -14.2%. Work on O=C(CC=NOCc1ccc([N+](=O)[O-])cc1)Nc1ccc(Br)cc1 yielded an inhibition of -6.71%. For O=C(NCc1nc2ccccc2[nH]1)C1=C[C@@H](c2ccc(Br)cc2)C[C@@H](OCc2ccc(CO)cc2)O1, the inhibition was 16.7%. O=C(NCc1nc2ccccc2[nH]1)C1=C[C@H](c2csc3ccccc23)C[C@H](OCCCCO)O1 gave an inhibition of 2.21%. For O=C(NNC(=O)c1ccc(-n2cncn2)c([N+](=O)[O-])c1)c1ccc(Cl)cc1, the inhibition was -21.4%. Compound O=C(Cn1cc(C(=O)C(=O)N2CCCC2)c2ccccc21)Nc1ccccc1 has an inhibition of -0.86%. For COCCc1nc2ccc(C(=O)NCCc3nc4ccc(OC)cc4[nH]3)cc2o1, the inhibition was 0.45%. For Cc1ccc(CNC(=O)CSc2nnc3c(n2)[nH]c2ccc(C)cc23)cc1, the inhibition was 5.9%. For CCN(CC)C(=O)C(=O)c1cn(CC(=O)Nc2ccccc2OC)c2ccccc12, the inhibition was -1.19%. In the case of CC(C)(C)[C@H]1C=C(C(=O)NCc2nc3ccccc3[nH]2)O[C@@H](OCc2ccc(CO)cc2)C1, the inhibition is reported as 10.3%. With CCc1ccc2[nH]c3nc(SCC(=O)NCc4cccc(OC)c4)nnc3c2c1 the inhibition was 13.1%. With O=C(Cn1cnc2ccccc21)Nc1cccc([N+](=O)[O-])c1 the inhibition was -2.2%. O=C(NCc1nc2ccccc2[nH]1)C1=C[C@@H](C2CC2)C[C@@H](OCc2ccc(CO)cc2)O1 gave an inhibition of 5.87%. Compound Cc1ccc(C(=O)NCCc2nc3ccccc3[nH]2)cc1C has an inhibition of 1.68%. Work on O=C(NCCc1nc2ccccc2[nH]1)c1ccc(Cl)cc1 yielded an inhibition of 7.1%. Compound CC(C)c1nc2ccc(C(=O)N(C)CCc3nc4ccc(F)cc4[nH]3)cc2o1 has an inhibition of 0.38%. In the case of COc1cccc(NC(=O)C2CC(=O)n3c(nc4ccccc43)N2)c1 (stereo not given), the inhibition is reported as 9.79%. COc1ccc(NC(=O)CSc2nnc3c4cc(C)ccc4n(C)c3n2)cc1 was tested, and the inhibition was 8.46%.
